From PubChem
HNF4A DNA FP – change in binding of human HNF4 alpha to DNA; P41235; HNF4a-FITC DNA binding, fluorescence polarization, 1 h; activity change, % at 10 µM; 0.3% of 360,000 active; AID 1224865; in the data active = activity change above about 30%, passing the limit was not always enough
Exocytosis inh – blocks lytic granule exocytosis | TALL-104 LAMP-1 surface exposure, flow cytometry; cells stimulated with thapsigargin and PMA | inhibition, % at 10 µM | 0.66% of 360,000 active | AID 651702;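 active = inhibition above about 55%, limit read from the data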
CSN inh – inhibitors of human CSN-mediated cullin deneddylation. Q92905. Purified CSN, SCF-Nedd8-OG deneddylation, fluorescence polarization. inhibition, % at 12.5 µM. 0.38% of 360,000 active;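 active = pattern-corrected inhibition above about 35%, with an unprinted fluorescence ratio check between 0.5 and 1.5, limit read from the data, passing the limit was not always enough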
Target sequence (Q92905 whole entry, looked up, one chain of several): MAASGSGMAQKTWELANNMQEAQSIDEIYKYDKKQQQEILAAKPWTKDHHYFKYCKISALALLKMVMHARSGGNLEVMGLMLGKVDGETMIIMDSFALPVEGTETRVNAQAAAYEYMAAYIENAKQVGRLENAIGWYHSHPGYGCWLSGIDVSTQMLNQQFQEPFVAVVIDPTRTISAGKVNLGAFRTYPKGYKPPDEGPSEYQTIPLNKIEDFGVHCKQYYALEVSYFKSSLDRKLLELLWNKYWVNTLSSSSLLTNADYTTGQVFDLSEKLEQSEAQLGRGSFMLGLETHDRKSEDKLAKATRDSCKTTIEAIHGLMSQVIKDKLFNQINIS
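assay system = purified human Csn5 enzyme expressed in HEK293T cells | amount = 0.24 nM enzyme | buffer or medium = Tris/NaCl/DTT buffer, pH 7.5 | reagent = 10 nM SCFSkp2-Nedd8OG | compound = one concentration, 12.5 µM, 0.25% DMSO | times = 90 min reaction at room temperature | signal = FP | read-out basis = % inhibition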
Myeloid diff MLP – promotes myeloid progenitor differentiation. ER-HoxA9 myeloid progenitors, lysozyme-GFP differentiation, flow cytometry. calls only at 10 µM. 1% of 360,000 active. AID 624256;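 active = normalized GFP-positive differentiation at or above the plate's own cutoff, the solvent-only control mean plus 3 SD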;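 note: cells exposed to compound for four days before flow analysis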
Myeloid diff – myeloid differentiation induction | shares compounds with Myeloid diff MLP | ER-HoxA9 myeloid progenitors, GFP/Mac1 double-positive flow | calls only | 2% of 2,300 active | AID 651706;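 active = share of green or green-and-red cells above 9 and 9% in run 1 or 4 and 3% in run 2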
GFP autofluor – flagged as fluorescent in myeloid differentiation counter-screen | 7.4% of 2,300 active | ER-HoxA9 myeloid progenitors, no estrogen, GFP autofluorescence flow cytometry; vehicle wells 0%, positive control 100% | shares compounds with Myeloid diff MLP | fluorescence response, % (test concentration not listed) | AID 651707;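 active = over 5% cells positive for green fluorescent reporter, or over 2% positive for both it and APC stain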
Calls only. A selection: hits, their analogues and other compounds. The true share with any hit is near 2.2%.

Results for Cn1cccc1/C=C1\SC(=Nc2ccc(O)cc2)NC1=O ?
HNF4A DNA FP: inactive; Exocytosis inh: inactive; CSN inh: inactive

What do the screens show for `O=C1CCC(=O)N1c1ccccc1`?
HNF4A DNA FP: inactive; Exocytosis inh: inactive; CSN inh: inactive; Myeloid diff MLP: inactive

How did c1ccc2c(c1)NCCS2 do in these assays?
HNF4A DNA FP: inactive; Exocytosis inh: inactive; CSN inh: inactive; Myeloid diff MLP: active; Myeloid diff: inactive; GFP autofluor: inactive

Results for O=C(NCc1cccnc1)c1ccc([N+](=O)[O-])o1 ?
HNF4A DNA FP: inactive; Exocytosis inh: inactive; CSN inh: inactive; Myeloid diff MLP: active; Myeloid diff: inactive; GFP autofluor: inactive

Results for COc1ccc(-c2sc3ccccc3c2C#Cc2cncn2C)cc1 ?
HNF4A DNA FP: inactive; Exocytosis inh: inactive; CSN inh: inactive; Myeloid diff MLP: inconclusive

What do the screens show for `Oc1ccccc1-c1nc(NCc2ccco2)c2ccccc2n1`?
HNF4A DNA FP: inactive; Exocytosis inh: inactive; CSN inh: inactive; Myeloid diff MLP: inactive

What do the screens show for `N#Cc1cnc2nc(SCc3ccccc3)nn2c1`?
HNF4A DNA FP: inactive; Exocytosis inh: inactive; CSN inh: inactive; Myeloid diff MLP: inactive

How did CC(C)c1nnc(NC(=O)c2cccc(-n3cnnn3)c2)s1 do in these assays?
HNF4A DNA FP: inactive; Exocytosis inh: inactive; CSN inh: inactive; Myeloid diff MLP: inactive

What do the screens show for `COc1ccccc1Cc1c(C2CCCCC2)nc2ccc(C)cn12`?
HNF4A DNA FP: inactive; Exocytosis inh: inactive; CSN inh: inactive; Myeloid diff MLP: inactive

Results for C[C@H](CO)N1C[C@H](C)[C@H](CN(C)C(=O)Nc2ccc(-c3cccs3)cc2)OCc2cnnn2CCCC1=O ?
HNF4A DNA FP: inactive; Exocytosis inh: inactive; CSN inh: inactive; Myeloid diff MLP: inactive

Results for CC(C)N(C(=O)c1ccc(Cc2cn(C)c3ccccc23)nc1)C(C)C ?
HNF4A DNA FP: inactive; Exocytosis inh: inactive; CSN inh: inactive; Myeloid diff MLP: inactive

Results for CCCCCC(=O)N1C[C@@H](O)[C@H](n2cc(-c3ccc(F)cc3)nn2)C[C@@H]1c1ccc(OC)cc1 ?
HNF4A DNA FP: inactive; Exocytosis inh: inactive; CSN inh: inactive; Myeloid diff MLP: inactive; Myeloid diff: inactive; GFP autofluor: inactive

What do the screens show for `Cc1cccc(N2C(=O)c3cccc4c(N)ccc(c34)C2=O)c1`?
HNF4A DNA FP: inactive; Exocytosis inh: inactive; CSN inh: inactive; Myeloid diff MLP: inactive

Results for Cc1cc(C)nc(-n2ncc3c2CC(c2ccc(F)cc2)CC3=O)n1 (centres undefined) ?
HNF4A DNA FP: inactive; Exocytosis inh: inactive; CSN inh: inactive; Myeloid diff MLP: inactive; Myeloid diff: inactive; GFP autofluor: inactive

How did Cc1cccc(-n2c(C)n[nH]c2=S)c1 do in these assays?
HNF4A DNA FP: inactive; Exocytosis inh: inactive; CSN inh: inactive; Myeloid diff MLP: inactive

How did O=C(c1ccccc1)c1ccc(N2CCN(C(=O)c3cccc(F)c3F)CC2)c(F)c1 do in these assays?
HNF4A DNA FP: inactive; Exocytosis inh: inactive; CSN inh: inactive; Myeloid diff MLP: inactive

How did O=C1CCc2cc(S(=O)(=O)NC3CCCCC3)ccc2N1 do in these assays?
HNF4A DNA FP: inactive; Exocytosis inh: inactive; CSN inh: inactive; Myeloid diff MLP: inactive

How did C=CCn1c(C)c(C(C)=O)c(N2CCN(c3ccccc3)CC2)nc1=S do in these assays?
HNF4A DNA FP: inactive; Exocytosis inh: inactive; CSN inh: inactive; Myeloid diff MLP: active; Myeloid diff: inactive; GFP autofluor: inactive

What do the screens show for `CCCCOc1ccc(OC(=O)Nc2cc(Cl)ccc2OC)cc1`?
HNF4A DNA FP: inactive; Exocytosis inh: inactive; CSN inh: inactive; Myeloid diff MLP: inactive; Myeloid diff: active; GFP autofluor: inactive

How did COc1ccc(CC(N)c2csc(NC(=O)c3cc(C(C)(C)C)nn3Cc3ccccc3)n2)cc1 (centres undefined) do in these assays?
HNF4A DNA FP: inactive; Exocytosis inh: inactive; CSN inh: inactive; Myeloid diff MLP: active; Myeloid diff: inactive; GFP autofluor: inactive

How did CCc1ccc(C(=O)C(C)OC(=O)Cc2n[nH]c(=O)c3ccccc23)cc1 (centres undefined) do in these assays?
HNF4A DNA FP: inactive; Exocytosis inh: inactive; CSN inh: inactive; Myeloid diff MLP: active; Myeloid diff: inactive; GFP autofluor: inactive

Results for COC(=O)c1ccc(OC)c(OC2CCCC2)c1 ?
HNF4A DNA FP: inactive; Exocytosis inh: inactive; CSN inh: inactive; Myeloid diff MLP: inactive; Myeloid diff: inactive; GFP autofluor: inactive

What do the screens show for `c1ccc(NC2=Nc3ccccc3CC2)cc1`?
HNF4A DNA FP: inactive; Exocytosis inh: inactive; CSN inh: inactive; Myeloid diff MLP: active; Myeloid diff: inactive; GFP autofluor: inactive

What do the screens show for `Fc1ccccc1N1CCN(C2CCCN(Cc3ccccc3C(F)(F)F)C2)CC1` (centres undefined)?
HNF4A DNA FP: inactive; Exocytosis inh: inactive; CSN inh: inactive; Myeloid diff MLP: active; Myeloid diff: inactive; GFP autofluor: inactive

How did CCS(=O)(=O)Nc1cccc(-c2cn3c(n2)SCC3)c1 do in these assays?
HNF4A DNA FP: inactive; Exocytosis inh: inactive; CSN inh: inactive; Myeloid diff MLP: inactive

Results for COc1ccc(F)cc1S(=O)(=O)n1nnc2ccccc21 ?
HNF4A DNA FP: inactive; Exocytosis inh: inactive; CSN inh: inactive; Myeloid diff MLP: inactive; Myeloid diff: inactive; GFP autofluor: inactive

How did CC(C)[C@@H](C(=O)NCc1ccco1)N1C(=O)N2CCc3c([nH]c4ccccc34)[C@@]2(C)C1=O do in these assays?
HNF4A DNA FP: inactive; Exocytosis inh: inactive; CSN inh: inactive; Myeloid diff MLP: inactive

How did CCC1(CC)NC(=O)N(CC(=O)OCC(=O)Nc2cc(C)ccc2C)C1=O do in these assays?
HNF4A DNA FP: inactive; Exocytosis inh: inactive; CSN inh: inactive; Myeloid diff MLP: active; Myeloid diff: inactive; GFP autofluor: inactive

What do the screens show for `NNC(=O)c1ccc(COc2ccc(Br)cc2)o1`?
HNF4A DNA FP: inactive; Exocytosis inh: inactive; CSN inh: inactive; Myeloid diff MLP: inactive; Myeloid diff: inactive; GFP autofluor: inactive

How did CN(C(=O)c1cccc(NC(=O)Cc2ccc(NC(=O)C3CCN(C(=O)C4CC4)CC3)cc2)c1)C1CCCCC1 do in these assays?
HNF4A DNA FP: inactive; Exocytosis inh: inactive; CSN inh: inactive; Myeloid diff MLP: inactive; Myeloid diff: inactive; GFP autofluor: inactive

What do the screens show for `COc1ccc(-n2sc3ccc(F)cc3c2=O)cc1`?
HNF4A DNA FP: inactive; Exocytosis inh: inactive; CSN inh: inactive; Myeloid diff MLP: inactive

Results for Cc1ccc(OCCOC(=O)c2cc(S(=O)(=O)N3CCCCC3)ccc2N2CCOCC2)cc1 ?
HNF4A DNA FP: inactive; Exocytosis inh: inactive; CSN inh: inactive; Myeloid diff MLP: active; Myeloid diff: inactive; GFP autofluor: inactive
